Assay results as given in ChEMBL document CHEMBL1649357, “Protective effects of baicalin against ischemia/reperfusion injury in rat liver” (2010).
Calls of active or inactive are those of the source. The calls are words filed in the database; no cut-off is given here.

How the values were obtained:
Rattus norvegicus [1] = assay: Hepatoprotective activity in Sprague-Dawley rat sham operated model assessed as decrease of serum ALT level at 200 mg/kg, ip administered 24 hrs and 1 hr before ischemia; format: functional; conditions: route intraperitoneal
In short: (§1)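 Serum ALT was read spectrophotometrically with a kit at 5 h reperfusion, in U·L-1, mean ± SEM, n = 8-10.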

Rattus norvegicus [2] = assay: Hepatoprotective activity in Sprague-Dawley rat ischemia-reperfusion model assessed as decrease of serum ALT level at 200 mg/kg, ip administered 24 hrs and 1 hr before ischemia; format: functional; conditions: route intraperitoneal; in short: as §1
Rattus norvegicus [3] = assay: Hepatoprotective activity in Sprague-Dawley rat sham operated model assessed as protection against histopathologic damage at 200 mg/kg, ip administered 24 hrs and 1 hr before ischemia by TUNEL staining; format: functional; conditions: route intraperitoneal, in the assay text read “by hematoxylin and eosin staining” for “by TUNEL staining”
In short: (§2)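 Left-lobe tissue was fixed in formalin and paraffin sections (5 µm) were stained with H&E. Injury was scored at 200× by point counting on an ordinal severity scale (grade 0 = minimal or none).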

Rattus norvegicus [4] = assay: Hepatoprotective activity in Sprague-Dawley rat ischemia-reperfusion model assessed as protection against histopathologic damage at 200 mg/kg, ip administered 24 hrs and 1 hr before ischemia by TUNEL staining; format: functional; conditions: route intraperitoneal, in the assay text read “by hematoxylin and eosin staining” for “by TUNEL staining”; in short: as §2
Rattus norvegicus [5] = assay: Hepatoprotective activity in Sprague-Dawley rat sham operated model assessed as decrease of malondialdehyde level per gram of protein at 200 mg/kg, ip administered 24 hrs and 1 hr before ischemia relative to control; format: functional; conditions: route intraperitoneal
Rattus norvegicus [6] = assay: Hepatoprotective activity in Sprague-Dawley rat ischemia-reperfusion model assessed as decrease of malondialdehyde level per gram of protein at 200 mg/kg, ip administered 24 hrs and 1 hr before ischemia relative to control; format: functional; conditions: route intraperitoneal
Rattus norvegicus [7] = assay: Hepatoprotective activity in Sprague-Dawley rat sham operated model assessed as decrease of glutathione level per gram of liver at 200 mg/kg, ip administered 24 hrs and 1 hr before ischemia relative to control; format: functional; conditions: route intraperitoneal
In short: (§3)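 Liver homogenate was precipitated with 1% picric acid. Total glutathione was measured by the glutathione reductase/DTNB/NADPH method at 412 nm, and GSSG the same way with 2-vinylpyridine. GSH is the difference, in µmol·g liver-1.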

Rattus norvegicus [8] = assay: Hepatoprotective activity in Sprague-Dawley rat ischemia-reperfusion model assessed as decrease of glutathione level per gram of liver at 200 mg/kg, ip administered 24 hrs and 1 hr before ischemia relative to control; format: functional; conditions: route intraperitoneal; in short: as §3
Rattus norvegicus [9] = assay: Antiinflammatory activity in Sprague-Dawley rat sham operated model assessed as decrease of serum TNFalpha level at 200 mg/kg, ip administered 24 hrs and 1 hr before ischemia by ELISA relative to control; format: functional; conditions: route intraperitoneal
Rattus norvegicus [10] = assay: Antiinflammatory activity in Sprague-Dawley rat ischemia-reperfusion model assessed as decrease of serum TNFalpha level at 200 mg/kg, ip administered 24 hrs and 1 hr before ischemia by ELISA relative to control; format: functional; conditions: route intraperitoneal
Rattus norvegicus [11] = assay: Antiinflammatory activity in Sprague-Dawley rat sham operated model assessed as decrease of serum IL-6 level at 200 mg/kg, ip administered 24 hrs and 1 hr before ischemia by ELISA relative to control; format: functional; conditions: route intraperitoneal
Rattus norvegicus [12] = assay: Antiinflammatory activity in Sprague-Dawley rat ischemia-reperfusion model assessed as decrease of serum IL-6 level at 200 mg/kg, ip administered 24 hrs and 1 hr before ischemia by ELISA relative to control; format: functional; conditions: route intraperitoneal
Rattus norvegicus [13] = assay: Antiinflammatory activity in Sprague-Dawley rat ischemia-reperfusion model assessed as decrease of IL-6 mRNA expression in liver tissue at 200 mg/kg, ip administered 24 hrs and 1 hr before ischemia by RT-PCR analysis; format: functional, organism-based; design: dose 200 mg/kg
Rattus norvegicus [14] = assay: Antiinflammatory activity in Sprague-Dawley rat ischemia-reperfusion model assessed as decrease of TNFalpha mRNA expression in liver tissue at 200 mg/kg, ip administered 24 hrs and 1 hr before ischemia by RT-PCR analysis; format: functional, organism-based; design: dose 200 mg/kg
Rattus norvegicus [15] = assay: Antiinflammatory activity in Sprague-Dawley rat ischemia-reperfusion model assessed as inhibition of COX2 mRNA expression in liver tissue at 200 mg/kg, ip administered 24 hrs and 1 hr before ischemia by RT-PCR analysis; format: functional, organism-based; design: dose 200 mg/kg
Rattus norvegicus [16] = assay: Antiinflammatory activity in Sprague-Dawley rat ischemia-reperfusion model assessed as inhibition of iNOS mRNA expression in liver tissue at 200 mg/kg, ip administered 24 hrs and 1 hr before ischemia by RT-PCR analysis; format: functional, organism-based; design: dose 200 mg/kg
Rattus norvegicus [17] = assay: Antiinflammatory activity in Sprague-Dawley rat ischemia-reperfusion model assessed as inhibition of iNOS protein expression in liver tissue at 200 mg/kg, ip administered 24 hrs and 1 hr before ischemia by Western blot analysis; format: functional, organism-based; design: dose 200 mg/kg
In short: (§4)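 Liver homogenates were blotted, and nuclear and cytosolic fractions were isolated with NE-PER reagents. 20 µg protein per lane was run on 10% gels and transferred to nitrocellulose, with 5% milk block for 60 min. Polyclonal antibodies detected iNOS, COX-2, HO-1, NF-κB/p65, IκB-α and lamin B1, with β-actin as control, read by ECL.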

Rattus norvegicus [18] = assay: Antiinflammatory activity in Sprague-Dawley rat ischemia-reperfusion model assessed as inhibition of COX2 protein expression in liver tissue at 200 mg/kg, ip administered 24 hrs and 1 hr before ischemia by Western blot analysis; format: functional, organism-based; design: dose 200 mg/kg; in short: as §4
Rattus norvegicus [19] = assay: Antiinflammatory activity in Sprague-Dawley rat ischemia-reperfusion model assessed as inhibition of HO-1 mRNA expression in liver tissue at 200 mg/kg, ip administered 24 hrs and 1 hr before ischemia by RT-PCR analysis; format: functional, organism-based; design: dose 200 mg/kg
Rattus norvegicus [20] = assay: Antiinflammatory activity in Sprague-Dawley rat ischemia-reperfusion model assessed as inhibition of nuclear localization of NF-kappaB/p65 subunit in liver tissue at 200 mg/kg, ip administered 24 hrs and 1 hr before ischemia by Western blot analysis; format: functional, organism-based; design: dose 200 mg/kg; in short: as §4
Rattus norvegicus [21] = assay: Antiinflammatory activity in Sprague-Dawley rat ischemia-reperfusion model assessed as inhibition of degradation of IkappaB-alpha in liver tissue at 200 mg/kg, ip administered 24 hrs and 1 hr before ischemia by Western blot analysis; format: functional, organism-based; design: dose 200 mg/kg; in short: as §4
Rattus norvegicus [22] = assay: Hepatoprotective activity in Sprague-Dawley rat ischemia-reperfusion model assessed as decrease of mitochondrial swelling in liver tissue at 200 mg/kg, ip administered 24 hrs and 1 hr before ischemia relative to control; format: functional, organism-based; design: dose 200 mg/kg
In short: (§5)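 Mitochondria were isolated by differential centrifugation in sucrose/Tris/EDTA, pH 7.2. Mitochondria (4 mg) were suspended in phosphate buffer pH 7.2 with 250 mM sucrose, 5 mM KH2PO4 and 1 µM rotenone at 25 °C. Initial swelling rate was taken as A520 change per min per mg protein.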

Rattus norvegicus [23] = assay: Hepatoprotective activity in Sprague-Dawley rat ischemia-reperfusion model assessed as decrease of caspase 3 activity in liver tissue at 200 mg/kg, ip administered 24 hrs and 1 hr before ischemia […] relative to control; format: functional, organism-based; design: dose 200 mg/kg
In short: (§6)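 Liver (1 g) was homogenized in Tris/MgCl2/EGTA buffer and spun at 600g, then 40000g. 30 µg cytosolic protein was preincubated 15 min at room temperature in HEPES/EDTA/NaCl/Triton/10 mM DTT. Fluorogenic substrate was then added at 200 µM and incubated at 37 °C. Fluorescence (ex 400/em 490 nm) was read at 120 min and expressed as % of vehicle I/R.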

Rattus norvegicus [24] = assay: Hepatoprotective activity in Sprague-Dawley rat ischemia-reperfusion model assessed as decrease of caspase 8 activity in liver tissue at 200 mg/kg, ip administered 24 hrs and 1 hr before ischemia […] relative to control; format: functional, organism-based; design: dose 200 mg/kg; in short: as §6
Rattus norvegicus [25] = assay: Hepatoprotective activity in Sprague-Dawley rat ischemia-reperfusion model assessed as decrease of TRADD protein expression in liver tissue at 200 mg/kg, ip administered 24 hrs and 1 hr before ischemia by Western blot analysis; format: functional, organism-based; design: dose 200 mg/kg
Rattus norvegicus [26] = assay: Hepatoprotective activity in Sprague-Dawley rat ischemia-reperfusion model assessed as protection against apoptosis in liver tissue at 200 mg/kg, ip administered 24 hrs and 1 hr before ischemia by TUNEL assay; format: functional, organism-based; design: dose 200 mg/kg
In short: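 TUNEL kit staining was done on liver sections. TUNEL-positive cells were counted in randomly chosen 400× fields per section.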

Rattus norvegicus [27] = assay: Hepatoprotective activity in Sprague-Dawley rat sham operated model assessed as decrease of mitochondrial swelling in liver tissue at 200 mg/kg, ip administered 24 hrs and 1 hr before ischemia relative to control; format: functional, organism-based; design: dose 200 mg/kg; in short: as §5
Rattus norvegicus [28] = assay: Hepatoprotective activity in Sprague-Dawley rat sham operated model assessed as decrease of caspase 8 activity in liver tissue at 200 mg/kg, ip administered 24 hrs and 1 hr before ischemia by relative to control
Rattus norvegicus [29] = assay: Antiinflammatory activity in Sprague-Dawley rat ischemia-reperfusion model assessed as increase in HO-1 protein expression in liver tissue at 200 mg/kg, ip administered 24 hrs and 1 hr before ischemia by Western blot analysis
Rattus norvegicus [30] = assay: Hepatoprotective activity in Sprague-Dawley rat sham operated model assessed as decrease of caspase 3 activity in liver tissue at 200 mg/kg, ip administered 24 hrs and 1 hr before ischemia by fluorogenic peptide substrate assay relative to control

## O=C(O)[C@H]1O[C@@H](Oc2cc3oc(-c4ccccc4)cc(=O)c3c(O)c2O)[C@H](O)[C@@H](O)[C@@H]1O [BAICALIN]
Rattus norvegicus [1]
  Activity: 42.5 U/L
Rattus norvegicus [2]
  Activity: 2658.1 U/L
Rattus norvegicus [3]
  Activity: 0.45
Rattus norvegicus [4]
  Activity: 1.6
Rattus norvegicus [5]
  Activity: 0.35 nmol
Rattus norvegicus [6]
  Activity: 0.31 nmol
Rattus norvegicus [7]
  Activity: 5.5 µmol
Rattus norvegicus [8]
  Activity: 4.98 µmol
Rattus norvegicus [9]
  Activity: 17.8 pg/mL
Rattus norvegicus [10]
  Activity: 64.8 pg/mL
Rattus norvegicus [11]
  Activity: 37.6 pg/mL
Rattus norvegicus [12]
  Activity: 77.4 pg/mL
Rattus norvegicus [13]
  Activity: Active
Rattus norvegicus [14]
  Activity: inactive
Rattus norvegicus [15]
  inhibition: Active
Rattus norvegicus [16]
  inhibition: inactive
Rattus norvegicus [17]
  inhibition: Active
Rattus norvegicus [18]
  inhibition: Active
Rattus norvegicus [19]
  inhibition: Active
Rattus norvegicus [20]
  inhibition: Active
Rattus norvegicus [21]
  inhibition: Active
Rattus norvegicus [22]
  Activity: Active
Rattus norvegicus [23]
  Activity: Active
Rattus norvegicus [24]
  Activity: Active
Rattus norvegicus [25]
  Activity: Active
Rattus norvegicus [26]
  Activity: Active
Rattus norvegicus [27]
  Activity: Active
Rattus norvegicus [28]
  Activity: Active
Rattus norvegicus [29]
  increase: Active
Rattus norvegicus [30]
  Activity: Active
